ChEMBL document CHEMBL1275392, “Assessment of chemoselective neoglycosylation methods using chlorambucil as a model” (2010)

Tests used:
[1] = tested on: LOX IMVI; experiment: Growth inhibition of human LOXIMVI cells at 10 uM after 7 days by celltiter-glo assay; assay type: functional; conditions: 168 h, read-out: GI
[2] = tested on: K562; experiment: Growth inhibition of human K562 cells at 10 uM after 7 days by celltiter-glo assay; assay type: functional; conditions: K562, 168 h, read-out: GI
[3] = tested on: CAKI-1; experiment: Growth inhibition of human Caki1 cells at 10 uM after 7 days by celltiter-glo assay; assay type: functional; conditions: CAKI-1, 168 h, read-out: GI
[4] = tested on: HCT-15; experiment: Ratio of compound GI50 to chlorambucil GI50 for human HCT15 cells; assay type: functional
[5] = tested on: SF-539; experiment: Growth inhibition of human SF539 cells after 7 days by celltiter-glo assay; assay type: functional; conditions: SF-539, 168 h
[6] = tested on: MOLT-4; experiment: Growth inhibition of human MOLT4 cells at 10 uM after 7 days by celltiter-glo assay; assay type: functional; conditions: MOLT-4, 168 h, read-out: GI
[7] = tested on: SK-MEL-28; experiment: Growth inhibition of human SK-MEL-28 cells at 10 uM after 7 days by celltiter-glo assay; assay type: functional; conditions: SK-MEL-28, 168 h, read-out: GI
[8] = tested on: HCT-15; experiment: Growth inhibition of human HCT15 cells at 10 uM after 7 days by celltiter-glo assay; assay type: functional; conditions: HCT-15, 168 h, read-out: GI
[9] = tested on: HOP-92; experiment: Growth inhibition of human HOP92 cells after 7 days by celltiter-glo assay; assay type: functional; conditions: HOP-92, 168 h
[10] = tested on: NCI-H322M; experiment: Growth inhibition of human NCI-H322M cells at 10 uM after 7 days by celltiter-glo assay; assay type: functional; conditions: 168 h, read-out: GI
[11] = tested on: MDA-MB-435; experiment: Growth inhibition of human MDA-MB-435 cells at 10 uM after 7 days by celltiter-glo assay; assay type: functional; conditions: MDA-MB-435, 168 h, read-out: GI
[12] = tested on: EKVX; experiment: Growth inhibition of human EKVX cells at 10 uM after 7 days by celltiter-glo assay; assay type: functional; conditions: 168 h, read-out: GI
[13] = tested on: MDA-MB-435; experiment: Growth inhibition of human MDA-MB-435 cells after 7 days by celltiter-glo assay; assay type: functional; conditions: MDA-MB-435, 168 h
[14] = tested on: A498; experiment: Growth inhibition of human A498 cells at 10 uM after 7 days by celltiter-glo assay; assay type: functional; conditions: A498, 168 h, read-out: GI
[15] = tested on: CAKI-1; experiment: Growth inhibition of human Caki1 cells after 7 days by celltiter-glo assay; assay type: functional; conditions: CAKI-1, 168 h
[16] = tested on: MDA-MB-231; experiment: Growth inhibition of human MDA-MB-231 cells after 7 days by celltiter-glo assay; assay type: functional; conditions: MDA-MB-231, 168 h
[17] = tested on: HOP-62; experiment: Growth inhibition of human HOP62 cells at 10 uM after 7 days by celltiter-glo assay; assay type: functional; conditions: HOP-62, 168 h, read-out: GI
[18] = tested on: SW-620; experiment: Growth inhibition of human SW620 cells after 7 days by celltiter-glo assay; assay type: functional; conditions: SW-620, 168 h
[19] = tested on: MDA-MB-231; experiment: Growth inhibition of human MDA-MB-231 cells at 10 uM after 7 days by celltiter-glo assay; assay type: functional; conditions: MDA-MB-231, 168 h, read-out: GI
[20] = tested on: KM12; experiment: Growth inhibition of human KM12 cells at 10 uM after 7 days by celltiter-glo assay; assay type: functional; conditions: KM12, 168 h, read-out: GI
[21] = tested on: Malme-3M; experiment: Growth inhibition of human MALME-3M cells at 10 uM after 7 days by celltiter-glo assay; assay type: functional; conditions: 168 h, read-out: GI
[22] = tested on: IGROV-1; experiment: Growth inhibition of human IGROV1 cells after 7 days by celltiter-glo assay; assay type: functional; conditions: IGROV-1, 168 h
[23] = tested on: NCI-H226; experiment: Growth inhibition of human NCI-H226 cells after 7 days by celltiter-glo assay; assay type: functional; conditions: NCI-H226, 168 h
[24] = tested on: HOP-62; experiment: Growth inhibition of human HOP62 cells after 7 days by celltiter-glo assay; assay type: functional; conditions: HOP-62, 168 h
[25] = tested on: MDA-MB-468; experiment: Growth inhibition of human MDA-MB-468 cells after 7 days by celltiter-glo assay; assay type: functional; conditions: MDA-MB-468, 168 h
[26] = tested on: NCI-H460; experiment: Growth inhibition of human NCI-H460 cells at 10 uM after 7 days by celltiter-glo assay; assay type: functional; conditions: NCI-H460, 168 h, read-out: GI
[27] = tested on: SK-MEL-5; experiment: Growth inhibition of human SK-MEL-5 cells after 7 days by celltiter-glo assay; assay type: functional; conditions: SK-MEL-5, 168 h
[28] = tested on: SNB-75; experiment: Growth inhibition of human SNB75 cells after 7 days by celltiter-glo assay; assay type: functional; conditions: SNB-75, 168 h
[29] = tested on: NCI-H23; experiment: Growth inhibition of human NCI-H23 cells at 10 uM after 7 days by celltiter-glo assay; assay type: functional; conditions: NCI-H23, 168 h, read-out: GI
[30] = tested on: SK-OV-3; experiment: Growth inhibition of human SKOV3 cells at 10 uM after 7 days by celltiter-glo assay; assay type: functional; conditions: SK-OV-3, 168 h, read-out: GI
[31] = tested on: OVCAR-8; experiment: Growth inhibition of human OVCAR8 cells at 10 uM after 7 days by celltiter-glo assay; assay type: functional; conditions: OVCAR-8, 168 h, read-out: GI
[32] = tested on: MCF7; experiment: Growth inhibition of human MCF7 cells after 7 days by celltiter-glo assay; assay type: functional; conditions: MCF7, 168 h
[33] = Growth inhibition of human p53 deficient H1299 cells after 7 days by celltiter-glo assay; assay type: functional; conditions: NCI-H1299, 168 h
Method in brief: (§1)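 Cells seeded at 500 per well in 384-well plates. Compounds came from 30 mM DMSO stocks, serially diluted and tested in quadruplicate. Incubation was 7 d at 37 °C under 5% CO2. Calcein AM (10 μM) and EthD-1 were added, followed by a fluorescence read. CellTiter-Glo lysis was then done for 10 min at room temperature, with a luminescence read. GI50 came from curve fitting.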

[34] = tested on: SK-MEL-2; experiment: Growth inhibition of human SK-MEL-2 cells at 10 uM after 7 days by celltiter-glo assay; assay type: functional; conditions: SK-MEL-2, 168 h, read-out: GI
[35] = tested on: SR; experiment: Growth inhibition of human SR cells at 10 uM after 7 days by celltiter-glo assay; assay type: functional; conditions: 168 h, read-out: GI
[36] = tested on: SN12C; experiment: Growth inhibition of human SN12C cells after 7 days by celltiter-glo assay; assay type: functional; conditions: 168 h
[37] = tested on: TK-10; experiment: Growth inhibition of human TK10 cells at 10 uM after 7 days by celltiter-glo assay; assay type: functional; conditions: TK-10, 168 h, read-out: GI
[38] = tested on: SF-295; experiment: Growth inhibition of human SF295 cells after 7 days by celltiter-glo assay; assay type: functional; conditions: SF-295, 168 h
[39] = tested on: SK-MEL-2; experiment: Growth inhibition of human SK-MEL-2 cells after 7 days by celltiter-glo assay; assay type: functional; conditions: SK-MEL-2, 168 h
[40] = tested on: CCRF-CEM; experiment: Growth inhibition of human CCRF-CEM cells at 10 uM after 7 days by celltiter-glo assay; assay type: functional; conditions: 168 h, read-out: GI
[41] = Growth inhibition of human p53 deficient Hep3B cells after 7 days by celltiter-glo assay; assay type: functional, Hep 3B2; conditions: 168 h; method in brief: as §1
[42] = tested on: DU-145; experiment: Growth inhibition of human DU145 cells at 10 uM after 7 days by celltiter-glo assay; assay type: functional; conditions: DU-145, 168 h, read-out: GI
[43] = tested on: DU-145; experiment: Growth inhibition of human DU145 cells after 7 days by celltiter-glo assay; assay type: functional; conditions: DU-145, 168 h

CON(CCCc1ccc(N(CCCl)CCCl)cc1)C1OC[C@@H](O)[C@@H]1O (stereo partly drawn)
inhibition of growth at 10 µM [1]: 54.8%
inhibition of growth at 10 µM [2]: 88.5%
inhibition of growth at 10 µM [3]: 13.6%
RatioGI50 [4]: 15
GI50 [5]: 8.8 µM
inhibition of growth at 10 µM [6]: 64.4%
inhibition of growth at 10 µM [7]: 117%
inhibition of growth at 10 µM [8]: 77.1%
GI50 [9]: 4.03 µM
inhibition of growth at 10 µM [10]: 99%
inhibition of growth at 10 µM [11]: 83%
inhibition of growth at 10 µM [12]: 91.2%
GI50 [13]: 21.1 µM
inhibition of growth at 10 µM [14]: 114%
GI50 [15]: 11.5 µM
GI50 [16]: 1.39 µM
inhibition of growth at 10 µM [17]: 73.2%
GI50 [18]: 12.4 µM
inhibition of growth at 10 µM [19]: 87.5%
inhibition of growth at 10 µM [20]: 97.6%
inhibition of growth at 10 µM [21]: 69.7%
GI50 [22]: 1.21 µM
GI50 [23]: 0.925 µM
GI50 [24]: 8.28 µM
GI50 [25]: 7.25 µM
inhibition of growth at 10 µM [26]: 35.8%
GI50 [27]: 17.7 µM
GI50 [28]: 19.5 µM
inhibition of growth at 10 µM [29]: 54.4%
inhibition of growth at 10 µM [30]: 72.8%
inhibition of growth at 10 µM [31]: 68.1%
GI50 [32]: 1.8 µM
GI50 [33]: 0.37 µM
inhibition of growth at 10 µM [34]: 100%
inhibition of growth at 10 µM [35]: 48.7%
GI50 [36]: 7.06 µM
inhibition of growth at 10 µM [37]: 97.2%
GI50 [38]: 6.47 µM
GI50 [39]: 20.2 µM
inhibition of growth at 10 µM [40]: 21.2%
GI50 [41]: 0.67 µM
inhibition of growth at 10 µM [42]: 56.8%
GI50 [43]: 1.8 µM
